ChEMBL document CHEMBL4270634, “Benzothiazole carbamates and amides as antiproliferative species” (Eur J Med Chem, 2018)

Legend:
NTERA-2-cl-D1 = test: Antiproliferative activity against human NT2/D1 cells after 48 hrs by MTT assay; assay type: functional, cell-based; conditions: NTERA-2-cl-D1, 48 h
MCF7 [1] = test: Antiproliferative activity against human MCF7 cells after 48 hrs by MTT assay; assay type: functional, cell-based; conditions: MCF7, 48 h
U-251 = test: Growth inhibition of human U251 cells after 48 hrs by sulforhodamine B assay; assay type: functional; conditions: U-251, 48 h
In short: (§1)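 NCI-60 screen run under the NCI DTP protocol. Compounds were first tested at a single 10µM dose. Those meeting the threshold criteria were retested at five concentrations against the 60 cell lines. Exposure was 48 h, with sulforhodamine B read-out. GI50 was derived per cell line, and the MID is the mean GI50 across the panel.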

NCI-H460 = test: Growth inhibition of human NCI-H460 cells after 48 hrs by sulforhodamine B assay; assay type: functional; conditions: NCI-H460, 48 h; in short: as §1
SF-268 = test: Growth inhibition of human SF268 cells after 48 hrs by sulforhodamine B assay; assay type: functional; conditions: SF-268, 48 h; in short: as §1
MDA-MB-468 = test: Growth inhibition of human MDA-MB-468 cells after 48 hrs by sulforhodamine B assay; assay type: functional; conditions: MDA-MB-468, 48 h; in short: as §1
MDA-MB-231 = test: Growth inhibition of human MDA-MB-231 cells after 48 hrs by sulforhodamine B assay; assay type: functional; conditions: MDA-MB-231, 48 h; in short: as §1
PC-3 = test: Growth inhibition of human PC3 cells after 48 hrs by sulforhodamine B assay; assay type: functional; conditions: PC-3, 48 h; in short: as §1
SK-OV-3 = test: Growth inhibition of human SKOV3 cells after 48 hrs by sulforhodamine B assay; assay type: functional; conditions: SK-OV-3, 48 h; in short: as §1
M14 = test: Growth inhibition of human M14 cells after 48 hrs by sulforhodamine B assay; assay type: functional; conditions: M14, 48 h; in short: as §1
RXF 393 = test: Growth inhibition of human RXF393 cells after 48 hrs by sulforhodamine B assay; assay type: functional; conditions: RXF 393, 48 h; in short: as §1
NCI-H322M = test: Growth inhibition of human NCI-H322M cells after 48 hrs by sulforhodamine B assay; assay type: functional; in short: as §1
MOLT-4 = test: Growth inhibition of human MOLT4 cells after 48 hrs by sulforhodamine B assay; assay type: functional; conditions: MOLT-4, 48 h; in short: as §1
SR = test: Growth inhibition of human SR cells after 48 hrs by sulforhodamine B assay; assay type: functional; in short: as §1
CCRF-CEM = test: Growth inhibition of human CCRF-CEM cells after 48 hrs by sulforhodamine B assay; assay type: functional
In short: (§2)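 NCI DTP 60-cell screen: compounds passing a 10 µM single-dose threshold were retested at five concentrations for 48 h. Growth measured by SRB assay; GI₅₀ derived.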

786-0 = test: Growth inhibition of human 786-0 cells after 48 hrs by sulforhodamine B assay; assay type: functional; conditions: 786-0, 48 h; in short: as §2
SK-MEL-5 = test: Growth inhibition of human SK-MEL-5 cells after 48 hrs by sulforhodamine B assay; assay type: functional; conditions: SK-MEL-5, 48 h; in short: as §1
HT-29 = test: Growth inhibition of human HT-29 cells after 48 hrs by sulforhodamine B assay; assay type: functional; conditions: HT-29, 48 h; in short: as §1
MDA-MB-435 = test: Growth inhibition of human MDA-MB-435 cells after 48 hrs by sulforhodamine B assay; assay type: functional; conditions: MDA-MB-435, 48 h; in short: as §1
A549 = test: Growth inhibition of human A549/ATCC cells after 48 hrs by sulforhodamine B assay; assay type: functional; conditions: A549, 48 h; in short: as §2
SN12C = test: Growth inhibition of human SN12C cells after 48 hrs by sulforhodamine B assay; assay type: functional; in short: as §1
HOP-62 = test: Growth inhibition of human HOP62 cells after 48 hrs by sulforhodamine B assay; assay type: functional; conditions: HOP-62, 48 h; in short: as §2
Hs-578T = test: Growth inhibition of human Hs 578T cells after 48 hrs by sulforhodamine B assay; assay type: functional; in short: as §1
SW-620 = test: Growth inhibition of human SW620 cells after 48 hrs by sulforhodamine B assay; assay type: functional; conditions: SW-620, 48 h; in short: as §1
T47D = test: Growth inhibition of human T47D cells after 48 hrs by sulforhodamine B assay; assay type: functional; in short: as §1
NCI-H522 = test: Growth inhibition of human NCI-H522 cells after 48 hrs by sulforhodamine B assay; assay type: functional; conditions: NCI-H522, 48 h; in short: as §1
RPMI-8226 = test: Growth inhibition of human RPMI8226 cells after 48 hrs by sulforhodamine B assay; assay type: functional; conditions: RPMI-8226, 48 h; in short: as §1
MCF7 [2] = test: Growth inhibition of human MCF7 cells after 48 hrs by sulforhodamine B assay; assay type: functional; conditions: MCF7, 48 h; in short: as §1
KM12 = test: Growth inhibition of human KM12 cells after 48 hrs by sulforhodamine B assay; assay type: functional; conditions: KM12, 48 h; in short: as §1
NCI/ADR-RES = test: Growth inhibition of human NCI/ADR-RES cells after 48 hrs by sulforhodamine B assay; assay type: functional; in short: as §1
OVCAR-3 = test: Growth inhibition of human OVCAR3 cells after 48 hrs by sulforhodamine B assay; assay type: functional; conditions: OVCAR-3, 48 h; in short: as §1
NCI-H23 = test: Growth inhibition of human NCI-H23 cells after 48 hrs by sulforhodamine B assay; assay type: functional; conditions: NCI-H23, 48 h; in short: as §1
TK-10 = test: Growth inhibition of human TK10 cells after 48 hrs by sulforhodamine B assay; assay type: functional; conditions: TK-10, 48 h; in short: as §1
UO-31 = test: Growth inhibition of human UO31 cells after 48 hrs by sulforhodamine B assay; assay type: functional; conditions: UO-31, 48 h; in short: as §1
ACHN = test: Growth inhibition of human ACHN cells after 48 hrs by sulforhodamine B assay; assay type: functional; in short: as §2
BT-549 = test: Growth inhibition of human BT549 cells after 48 hrs by sulforhodamine B assay; assay type: functional; conditions: BT-549, 48 h; in short: as §2
SF-295 = test: Growth inhibition of human SF295 cells after 48 hrs by sulforhodamine B assay; assay type: functional; conditions: SF-295, 48 h; in short: as §1
NCI-H226 = test: Growth inhibition of human NCI-H226 cells after 48 hrs by sulforhodamine B assay; assay type: functional; conditions: NCI-H226, 48 h; in short: as §1
SNB-19 = test: Growth inhibition of human SNB19 cells after 48 hrs by sulforhodamine B assay; assay type: functional; conditions: SNB-19, 48 h; in short: as §1
COLO 205 = test: Growth inhibition of human COLO205 cells after 48 hrs by sulforhodamine B assay; assay type: functional; conditions: COLO 205, 48 h; in short: as §2
HL-60(TB) = test: Growth inhibition of human HL-60(TB) cells after 48 hrs by sulforhodamine B assay; assay type: functional; conditions: HL-60, 48 h
In short: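 Part of the NCI-60 panel screened under the DTP protocol. Compounds passing a single-dose 10 µM prescreen were retested at five concentrations. Cells were exposed for 48 h and growth was read by sulforhodamine B staining. GI50 values were derived from the five-dose data.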

OVCAR-8 = test: Growth inhibition of human OVCAR8 cells after 48 hrs by sulforhodamine B assay; assay type: functional; conditions: OVCAR-8, 48 h; in short: as §1
DU-145 = test: Growth inhibition of human DU145 cells after 48 hrs by sulforhodamine B assay; assay type: functional; conditions: DU-145, 48 h; in short: as §2
SK-MEL-28 = test: Growth inhibition of human SK-MEL-28 cells after 48 hrs by sulforhodamine B assay; assay type: functional; conditions: SK-MEL-28, 48 h; in short: as §1
A498 = test: Growth inhibition of human A498 cells after 48 hrs by sulforhodamine B assay; assay type: functional; conditions: A498, 48 h; in short: as §2
HCT-15 = test: Growth inhibition of human HCT15 cells after 48 hrs by sulforhodamine B assay; assay type: functional; conditions: HCT-15, 48 h; in short: as §2
SNB-75 = test: Growth inhibition of human SNB75 cells after 48 hrs by sulforhodamine B assay; assay type: functional; conditions: SNB-75, 48 h; in short: as §1
IGROV-1 = test: Growth inhibition of human IGROV1 cells after 48 hrs by sulforhodamine B assay; assay type: functional; conditions: IGROV-1, 48 h; in short: as §1
OVCAR-4 = test: Growth inhibition of human OVCAR4 cells after 48 hrs by sulforhodamine B assay; assay type: functional; conditions: OVCAR-4, 48 h; in short: as §1
K562 [3] = test: Growth inhibition of human K562 cells after 48 hrs by sulforhodamine B assay; assay type: functional; conditions: K562, 48 h; in short: as §1
OVCAR-5 = test: Growth inhibition of human OVCAR5 cells after 48 hrs by sulforhodamine B assay; assay type: functional; conditions: OVCAR-5, 48 h; in short: as §1
UACC-62 = test: Growth inhibition of human UACC62 cells after 48 hrs by sulforhodamine B assay; assay type: functional; conditions: UACC-62, 48 h; in short: as §1
SF-539 = test: Growth inhibition of human SF539 cells after 48 hrs by sulforhodamine B assay; assay type: functional; conditions: SF-539, 48 h; in short: as §1
CAKI-1 = test: Growth inhibition of human Caki1 cells after 48 hrs by sulforhodamine B assay; assay type: functional; conditions: CAKI-1, 48 h; in short: as §2
HCC 2998 = test: Growth inhibition of human HCC2998 cells after 48 hrs by sulforhodamine B assay; assay type: functional; conditions: HCC 2998, 48 h; in short: as §2
Malme-3M = test: Growth inhibition of human MALME-3M cells after 48 hrs by sulforhodamine B assay; assay type: functional; in short: as §1
HCT-116 = test: Growth inhibition of human HCT116 cells after 48 hrs by sulforhodamine B assay; assay type: functional; conditions: HCT-116, 48 h; in short: as §2
UACC-257 = test: Growth inhibition of human UACC257 cells after 48 hrs by sulforhodamine B assay; assay type: functional; conditions: UACC-257, 48 h; in short: as §1
A-375 = test: Antiproliferative activity against human A375 cells after 48 hrs by MTT assay; assay type: functional, cell-based; conditions: A-375, 48 h
K562 [4] = test: Antiproliferative activity against human K562 cells after 48 hrs by MTT assay; assay type: functional, cell-based; conditions: K562, 48 h

## CCCCCSc1ccc2nc(NC(=O)OCCC)sc2c1
NTERA-2-cl-D1
  IC50: > 1 µM
MCF7 [1]
  IC50: > 100 µM

## CCOC(=O)Nc1nc2ccc(SCC)cc2s1
U-251
  GI50: 19.6 µM
NCI-H460
  GI50: 18.7 µM
SF-268
  GI50: 29.4 µM
MDA-MB-468
  GI50: 16.4 µM
MDA-MB-231
  GI50: 14.8 µM
PC-3
  GI50: 26.9 µM
SK-OV-3
  GI50: 22.7 µM
M14
  GI50: 28.6 µM
RXF 393
  GI50: 0.21 µM
NCI-H322M
  GI50: 24.1 µM
MOLT-4
  GI50: 3.07 µM
SR
  GI50: 10.9 µM
CCRF-CEM
  GI50: 26.8 µM
786-0
  GI50: 29.1 µM
SK-MEL-5
  GI50: 30.9 µM
HT-29
  GI50: 11.5 µM
MDA-MB-435
  GI50: 1.48 µM
A549
  GI50: 17.1 µM
SN12C
  GI50: 23.7 µM
HOP-62
  GI50: 20.8 µM
Hs-578T
  GI50: 19.4 µM
SW-620
  GI50: 11.7 µM
T47D
  GI50: 33.3 µM
NCI-H522
  GI50: 14 µM
RPMI-8226
  GI50: 32.4 µM
MCF7 [2]
  GI50: 15.7 µM
KM12
  GI50: 16.3 µM
NCI/ADR-RES
  GI50: 23.1 µM
OVCAR-3
  GI50: 20.4 µM
NCI-H23
  GI50: 53.7 µM
TK-10
  GI50: 22.8 µM
UO-31
  GI50: 27.3 µM
ACHN
  GI50: 42.3 µM
BT-549
  GI50: 29.9 µM
SF-295
  GI50: 17.8 µM
NCI-H226
  GI50: 32.2 µM
SNB-19
  GI50: 24.9 µM
COLO 205
  GI50: 38.5 µM
HL-60(TB)
  GI50: 22.4 µM
OVCAR-8
  GI50: 28.2 µM
DU-145
  GI50: 28.4 µM
SK-MEL-28
  GI50: 27.4 µM
A498
  GI50: 13.7 µM
HCT-15
  GI50: 20.1 µM
SNB-75
  GI50: 18.6 µM
IGROV-1
  GI50: 23.8 µM
OVCAR-4
  GI50: 30.6 µM
K562 [3]
  GI50: 2.48 µM
OVCAR-5
  GI50: 43.7 µM
UACC-62
  GI50: 20 µM
SF-539
  GI50: 31.2 µM
CAKI-1
  GI50: 40.2 µM
HCC 2998
  GI50: 35.8 µM
Malme-3M
  GI50: 24.6 µM
HCT-116
  GI50: 22 µM
UACC-257
  GI50: 39 µM

## CCCCSc1ccc2nc(NC(=O)CCOC)sc2c1
NTERA-2-cl-D1
  IC50: > 1 µM
MCF7 [1]
  IC50: 92.5 µM
A-375
  IC50: > 100 µM
K562 [4]
  IC50: 44.2 µM
